# Assay results from ChEMBL document CHEMBL1143293, “5-Substituted pyrido[2,3-d]pyrimidine, an inhibitor against three receptor tyrosine kinases” (Bioorg Med Chem Lett, 2009).
# Active and inactive are the calls of the source. No cut-off for these calls is given here.
# Experiments:
# HUVEC [1] = experiment: Inhibition of rhFGF2-induced HUVEC proliferation; format: functional, cell-based; conditions: Homo sapiens; for minimal effective concentration: read-out: MEC
# Summary of the method: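 HUVEC proliferation was induced with recombinant human FGF-2 in the presence of compound. Inhibition was reported as IC50 (μM) and as the minimum effective concentration.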
# HUVEC [2] = experiment: Cytotoxicity against HUVEC cells; format: cell-based; conditions: human
# Summary of the method: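 Cytotoxicity was taken from HUVEC proliferation run without rhFGF-2 stimulation, and the value was reported as the minimum cytotoxic concentration.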
# HUVEC [3] = experiment: Inhibition of recombinant human FGF2-induced ERK phosphorylation in HUVEC cells by Western blot; format: cell-based
# [4] = molecular target: Fibroblast growth factor receptor 1 (Homo sapiens, UniProt P11362); experiment: Inhibition of human FGFR1 expressed in insect cells by HTRF method
# [5] = molecular target: RAC-alpha serine/threonine-protein kinase (Homo sapiens) (UniProt P31749); experiment: Inhibition of recombinant human FGF2-induced AKT phosphorylation in HUVEC cells by Western blot; format: cell-based
# HUVEC [6] = experiment: Antiangiogenic activity in HUVEC cells assessed incomplete narrow tube formation after 4 hrs by tube formation assay; format: functional, cell-based; conditions: Homo sapiens
# Summary of the method: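 HUVEC seeded onto wells coated with Matrigel, with compound present at 1, 3, 10 and 25 μM; FGF-2-stimulated and untreated controls included. After 4 h at 37 °C, cultures were fixed with glutaraldehyde and the length of the capillary-like tubes was measured. Data are means + SD of four wells from a representative experiment.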
# [7] = molecular target: Platelet-derived growth factor receptor beta (Homo sapiens, UniProt P09619); experiment: Inhibition of PDGFRbeta
# [8] = molecular target: Vascular endothelial growth factor receptor 2 (Homo sapiens, UniProt P35968); experiment: Inhibition of VEGFR2
# [9] = molecular target: Epidermal growth factor receptor (Homo sapiens, UniProt P00533)
# [10] = molecular target: c-Jun N-terminal kinase, JNK (Homo sapiens) (UniProt P45983+P53779+P45984); experiment: Inhibition of recombinant human FGF2-induced JNK phosphorylation in HUVEC cells by Western blot; format: cell-based
# Chain of Platelet-derived growth factor receptor beta (P09619 whole entry): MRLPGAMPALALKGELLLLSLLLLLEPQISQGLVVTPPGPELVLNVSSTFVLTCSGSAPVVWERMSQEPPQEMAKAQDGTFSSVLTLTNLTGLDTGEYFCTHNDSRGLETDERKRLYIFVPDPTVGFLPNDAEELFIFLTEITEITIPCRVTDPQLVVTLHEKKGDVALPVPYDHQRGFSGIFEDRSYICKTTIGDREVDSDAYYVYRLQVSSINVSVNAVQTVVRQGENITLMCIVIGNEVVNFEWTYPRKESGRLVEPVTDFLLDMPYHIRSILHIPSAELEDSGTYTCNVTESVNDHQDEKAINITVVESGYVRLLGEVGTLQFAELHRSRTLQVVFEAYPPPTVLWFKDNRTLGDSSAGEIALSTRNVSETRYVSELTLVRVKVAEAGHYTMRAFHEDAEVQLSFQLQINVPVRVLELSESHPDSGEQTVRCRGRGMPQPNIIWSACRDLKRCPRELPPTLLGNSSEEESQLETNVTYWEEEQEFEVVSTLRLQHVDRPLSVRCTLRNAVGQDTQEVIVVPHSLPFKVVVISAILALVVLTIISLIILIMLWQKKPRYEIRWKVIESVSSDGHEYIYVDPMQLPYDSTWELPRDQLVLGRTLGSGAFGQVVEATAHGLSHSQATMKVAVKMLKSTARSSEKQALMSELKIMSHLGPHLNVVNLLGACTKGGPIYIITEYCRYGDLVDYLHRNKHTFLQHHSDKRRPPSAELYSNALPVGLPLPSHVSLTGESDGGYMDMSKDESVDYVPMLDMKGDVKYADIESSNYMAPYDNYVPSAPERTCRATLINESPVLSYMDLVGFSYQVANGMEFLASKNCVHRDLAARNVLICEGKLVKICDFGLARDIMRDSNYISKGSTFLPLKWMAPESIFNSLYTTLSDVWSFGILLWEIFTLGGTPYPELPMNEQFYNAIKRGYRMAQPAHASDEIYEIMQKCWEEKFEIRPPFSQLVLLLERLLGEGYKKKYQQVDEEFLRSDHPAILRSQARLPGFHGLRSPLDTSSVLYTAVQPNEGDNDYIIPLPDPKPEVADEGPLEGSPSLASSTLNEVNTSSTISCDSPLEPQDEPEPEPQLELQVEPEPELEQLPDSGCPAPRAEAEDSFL
# Chain of Fibroblast growth factor receptor 1 (P11362 whole entry): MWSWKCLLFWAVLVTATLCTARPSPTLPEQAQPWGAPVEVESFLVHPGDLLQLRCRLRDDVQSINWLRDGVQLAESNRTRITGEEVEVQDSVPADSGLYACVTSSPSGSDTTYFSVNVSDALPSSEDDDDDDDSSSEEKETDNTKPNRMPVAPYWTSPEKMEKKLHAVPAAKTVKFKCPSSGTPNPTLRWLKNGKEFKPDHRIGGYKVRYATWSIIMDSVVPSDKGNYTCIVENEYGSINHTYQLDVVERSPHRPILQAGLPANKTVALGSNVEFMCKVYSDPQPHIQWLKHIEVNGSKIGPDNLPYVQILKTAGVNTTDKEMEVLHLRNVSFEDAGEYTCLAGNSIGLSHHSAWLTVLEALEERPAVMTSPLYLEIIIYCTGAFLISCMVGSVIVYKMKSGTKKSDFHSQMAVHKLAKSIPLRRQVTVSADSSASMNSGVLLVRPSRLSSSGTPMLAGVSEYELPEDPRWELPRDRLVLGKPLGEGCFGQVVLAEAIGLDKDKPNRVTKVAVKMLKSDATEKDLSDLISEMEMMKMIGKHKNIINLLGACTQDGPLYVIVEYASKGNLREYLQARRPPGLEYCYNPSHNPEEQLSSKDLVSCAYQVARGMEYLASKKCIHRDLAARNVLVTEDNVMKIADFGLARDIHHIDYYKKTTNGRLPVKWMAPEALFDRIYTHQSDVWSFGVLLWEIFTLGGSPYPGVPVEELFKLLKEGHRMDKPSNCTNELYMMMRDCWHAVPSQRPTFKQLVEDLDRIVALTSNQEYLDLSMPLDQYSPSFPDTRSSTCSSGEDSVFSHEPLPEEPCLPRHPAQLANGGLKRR
# Chain of Vascular endothelial growth factor receptor 2 (P35968 whole entry): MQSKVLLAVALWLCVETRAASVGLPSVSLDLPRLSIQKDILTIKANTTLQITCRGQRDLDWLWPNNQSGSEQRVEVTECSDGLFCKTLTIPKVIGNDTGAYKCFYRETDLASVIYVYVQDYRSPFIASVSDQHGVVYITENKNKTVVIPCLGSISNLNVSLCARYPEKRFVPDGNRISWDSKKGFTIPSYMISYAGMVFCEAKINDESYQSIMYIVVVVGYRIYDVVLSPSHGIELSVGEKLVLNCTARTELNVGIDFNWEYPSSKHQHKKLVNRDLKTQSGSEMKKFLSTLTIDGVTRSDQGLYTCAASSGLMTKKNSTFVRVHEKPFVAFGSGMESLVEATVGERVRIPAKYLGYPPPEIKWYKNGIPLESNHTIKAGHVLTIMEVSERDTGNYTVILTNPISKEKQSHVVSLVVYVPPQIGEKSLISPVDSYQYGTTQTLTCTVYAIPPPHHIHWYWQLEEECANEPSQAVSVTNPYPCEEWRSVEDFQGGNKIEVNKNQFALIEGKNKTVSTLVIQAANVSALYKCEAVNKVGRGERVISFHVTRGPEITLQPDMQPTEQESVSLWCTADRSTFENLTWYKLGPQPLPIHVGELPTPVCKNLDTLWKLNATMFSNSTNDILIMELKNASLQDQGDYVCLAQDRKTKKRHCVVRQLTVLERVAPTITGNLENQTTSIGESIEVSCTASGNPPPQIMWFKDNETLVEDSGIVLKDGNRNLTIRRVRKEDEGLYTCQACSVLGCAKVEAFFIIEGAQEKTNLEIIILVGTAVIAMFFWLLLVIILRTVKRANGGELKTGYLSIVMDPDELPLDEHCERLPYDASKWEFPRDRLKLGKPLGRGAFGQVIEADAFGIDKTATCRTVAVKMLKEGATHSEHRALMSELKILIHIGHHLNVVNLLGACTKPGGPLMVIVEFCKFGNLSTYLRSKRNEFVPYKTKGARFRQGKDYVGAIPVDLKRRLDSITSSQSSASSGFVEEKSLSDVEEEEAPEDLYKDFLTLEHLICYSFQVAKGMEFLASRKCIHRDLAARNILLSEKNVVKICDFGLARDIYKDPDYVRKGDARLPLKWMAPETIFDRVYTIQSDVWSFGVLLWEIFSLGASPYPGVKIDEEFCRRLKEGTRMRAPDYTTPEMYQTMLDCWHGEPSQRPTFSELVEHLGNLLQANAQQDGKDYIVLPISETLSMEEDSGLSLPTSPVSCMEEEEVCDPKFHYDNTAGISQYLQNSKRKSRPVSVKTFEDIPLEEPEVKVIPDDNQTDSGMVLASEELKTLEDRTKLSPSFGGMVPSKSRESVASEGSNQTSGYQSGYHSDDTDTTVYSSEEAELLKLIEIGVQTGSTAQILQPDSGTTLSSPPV
# Chain of Epidermal growth factor receptor (P00533 whole entry): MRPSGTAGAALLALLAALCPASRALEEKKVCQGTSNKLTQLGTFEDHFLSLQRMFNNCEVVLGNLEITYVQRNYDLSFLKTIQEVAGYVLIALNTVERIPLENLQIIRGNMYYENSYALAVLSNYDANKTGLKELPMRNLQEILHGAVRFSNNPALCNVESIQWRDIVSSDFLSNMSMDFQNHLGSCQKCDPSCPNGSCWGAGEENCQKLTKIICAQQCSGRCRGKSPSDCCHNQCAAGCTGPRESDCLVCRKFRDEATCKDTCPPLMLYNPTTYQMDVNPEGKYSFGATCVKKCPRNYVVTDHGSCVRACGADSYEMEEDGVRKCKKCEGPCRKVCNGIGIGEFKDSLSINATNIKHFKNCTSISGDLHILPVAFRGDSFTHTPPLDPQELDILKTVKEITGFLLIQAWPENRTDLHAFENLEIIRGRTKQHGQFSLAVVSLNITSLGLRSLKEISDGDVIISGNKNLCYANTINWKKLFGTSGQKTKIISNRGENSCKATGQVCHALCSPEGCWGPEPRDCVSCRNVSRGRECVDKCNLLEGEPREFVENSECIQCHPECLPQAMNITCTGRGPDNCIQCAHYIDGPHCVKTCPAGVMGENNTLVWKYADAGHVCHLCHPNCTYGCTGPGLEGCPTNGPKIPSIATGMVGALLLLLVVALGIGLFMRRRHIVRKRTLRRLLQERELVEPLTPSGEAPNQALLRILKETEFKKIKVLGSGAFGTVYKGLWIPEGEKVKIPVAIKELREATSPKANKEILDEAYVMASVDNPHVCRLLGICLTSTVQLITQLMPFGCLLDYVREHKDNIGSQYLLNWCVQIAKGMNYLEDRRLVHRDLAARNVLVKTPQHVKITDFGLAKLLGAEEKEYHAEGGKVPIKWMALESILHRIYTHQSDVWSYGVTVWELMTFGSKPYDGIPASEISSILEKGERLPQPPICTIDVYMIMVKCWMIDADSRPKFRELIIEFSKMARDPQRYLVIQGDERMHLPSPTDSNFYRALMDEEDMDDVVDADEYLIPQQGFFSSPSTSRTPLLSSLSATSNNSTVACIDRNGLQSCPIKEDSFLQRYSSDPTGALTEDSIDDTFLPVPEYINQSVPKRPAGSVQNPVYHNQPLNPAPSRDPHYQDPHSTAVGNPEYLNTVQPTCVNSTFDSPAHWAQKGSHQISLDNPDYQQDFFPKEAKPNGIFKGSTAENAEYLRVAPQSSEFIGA
# Chain of RAC-alpha serine/threonine-protein kinase (Homo sapiens) (P31749 whole entry): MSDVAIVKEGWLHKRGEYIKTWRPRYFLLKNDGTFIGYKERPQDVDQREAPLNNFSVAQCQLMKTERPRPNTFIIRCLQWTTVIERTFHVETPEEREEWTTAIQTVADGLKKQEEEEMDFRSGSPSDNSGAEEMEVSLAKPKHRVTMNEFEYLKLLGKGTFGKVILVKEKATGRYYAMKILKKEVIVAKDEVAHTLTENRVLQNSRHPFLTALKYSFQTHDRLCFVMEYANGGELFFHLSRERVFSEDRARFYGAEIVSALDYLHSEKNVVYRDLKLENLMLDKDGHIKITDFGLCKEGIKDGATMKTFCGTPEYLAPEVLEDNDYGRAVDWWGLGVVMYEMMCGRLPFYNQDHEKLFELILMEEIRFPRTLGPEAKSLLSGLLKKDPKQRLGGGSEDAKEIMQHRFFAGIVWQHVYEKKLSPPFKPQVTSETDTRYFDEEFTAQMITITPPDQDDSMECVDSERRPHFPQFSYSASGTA
SMILES,minimal effective concentration (HUVEC [1]),Activity (HUVEC [2]),IC50 (HUVEC [1]),IC50 [7],further results
Cc1[nH]c(/C=C2\C(=O)Nc3ccc(C(=O)NNc4ccc(C(F)(F)F)cc4)cc32)c(C)c1CCC(=O)O,50 µM,50 µM,–,–,–
Cc1[nH]c(/C=C2\C(=O)Nc3ccc(C(=O)NNc4ccc(C#N)cc4)cc32)c(C)c1CCC(=O)O,> 50 µM,50 µM,–,–,–
Cc1[nH]c(/C=C2\C(=O)Nc3ccc(C(=O)NNc4ccccc4)cc32)c(C)c1CCC(=O)O,10 µM,50 µM,27.4 µM,0.04 µM,Activity (HUVEC [3]): Active; IC50 [4]: 0.1 µM; Activity [5]: Active; Activity (HUVEC [6]): Dose-dependent effect; IC50 [8]: 0.07 µM; IC50 [9]: 3.48 µM; Activity [10]: Active
COc1cc(OC)cc(-c2ccc3c(c2)NC(=O)/C3=C\c2[nH]c(C)c(CCC(=O)O)c2C)c1,–,–,18.2 µM,0.78 µM,IC50 [4]: 0.52 µM; IC50 [8]: 0.93 µM; IC50 [9]: > 100 µM
Cc1[nH]c(/C=C2\C(=O)Nc3ccc(C(=O)NNc4ccccc4Cl)cc32)c(C)c1CCC(=O)O,50 µM,–,–,–,–
Cc1[nH]c(/C=C2\C(=O)Nc3ccccc32)c(C)c1CCC(=O)O [ORANTINIB],10 µM,–,> 50 µM,0.05 µM,–
Cc1[nH]c(/C=C2\C(=O)Nc3ccc(C(=O)NNc4ccccc4[N+](=O)[O-])cc32)c(C)c1CCC(=O)O,50 µM,50 µM,–,–,–
